Laboratory results: PMC4266334 (Journal of Medicinal Chemistry, 2014)

Tests used:
leukemia Jurkat-T = experiment: MTT toxicity assay, Jurkat; format: cell-based, human; conditions: read-out: IC50 Jurkat, 24 h incubation, mean ± SD (n = 4)
Procedure, shortened: (§1)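 Cells were seeded at 5 × 10^4/well for Jurkat or 10^4/well for adherent lines, which attached 24 h. Test compound was added at several concentrations in triplicate for 24 h at 37 °C, 5% CO2, and read by modified MTT reduction.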

[1] = tested on: triple negative breast MDA-MB-231; experiment: MTT toxicity assay, MDA-MB-231; format: cell-based, human; conditions: read-out: IC50 MDA-MB-231, 24 h incubation, mean ± SD (n = 4)
[2] = tested on: human renal proximal tubular cells (RPTC); experiment: XTT assay for RPTC cells; format: cell-based; conditions: read-out: IC50 RPTC; XTT assay 24 h
Procedure, shortened: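 Primary human renal proximal tubular cells were grown in RenaLife medium (0.5% FBS, growth factors) at 37 °C, 5% CO2. They were seeded at 5 × 10^3/well and grown 24 h. Test compound from fresh aqueous stock was given at 0.1–200 μM final for 24 h. XTT absorbance was read at 450 nm and survival calculated against untreated cells. IC50 is mean ± SE of at least two experiments in triplicate.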

[3] = tested on: nontumorigenic human embryonic kidney cells HEK293T; experiment: MTT toxicity assay, HEK-293T; format: cell-based; conditions: read-out: IC50 HEK-293T, 24 h incubation, mean ± SD (n = 4)
Procedure, shortened: (§2)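 Adherent cells (10^4/well) attached for 24 h, then test compound was added at several concentrations in triplicate for 24 h at 37 °C, 5% CO2. Proliferation was read by a modified MTT-reduction method.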

plasmid (pBR322) DNA = experiment: Electrophoresis mobility shift assay; format: binding; conditions: 37 °C, 20 h, Tris/HCl buffer, up to drug/DNA ratio 2.0
Procedure, shortened: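 pBR322 DNA (20 μg/mL) in 5 mM Tris/HCl, 50 mM NaClO4, pH 7.39 was incubated with test compound at 0.25–2.0 metal complex:DNA bp. Incubation was 37 °C, 20 h, in the dark, with free DNA and cisplatin-DNA controls. Samples ran on 1% agarose in TAE for 1.5 h at 80 V and were stained 30 min with GelRed.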

pancreas MiaPaca2 = experiment: MTT toxicity assay, MiaPaca2; format: cell-based, human; conditions: read-out: IC50 MiaPaca2, 24 h incubation, mean ± SD (n = 4)
Procedure, shortened: as §1

lung A549 = experiment: MTT toxicity assay, A549; format: cell-based, human; conditions: read-out: IC50 A549, 24 h incubation, mean ± SD (n = 4)
Procedure, shortened: as §2

prostate DU-145 = experiment: MTT toxicity assay, DU-145; format: cell-based, human; conditions: read-out: IC50 DU-145, 24 h incubation, mean ± SD (n = 4)
Procedure, shortened: as §1

## N.N.[Cl][Pt][Cl] [cisplatin]
Leukemia Jurkat-T
  IC50: 10.8 ± 1.2 µM
[1]
  IC50: 131 ± 18 µM
[2]
  IC50: 46.4 ± 2.46 µM
[3]
  IC50: 69 ± 6.7 µM
Plasmid (pBR322) DNA
  effect on electrophoretic mobility of plasmid pBR322: both increase and decrease the mobility of the OC and the CCC forms
Pancreas MiaPaca2
  IC50: 76.5 ± 7.4 µM
Lung A549
  IC50: 114 ± 9.1 µM
Prostate DU-145
  IC50: 112 ± 33 µM
